Results on 1 compound are retold here after ChEMBL document CHEMBL4680257, “Discovery of novel NF-кB inhibitor based on scaffold hopping: 1,4,5,6,7,8-hexahydropyrido[4,3-d]pyrimidine” (Eur J Med Chem, 2020).

The source made the active and inactive calls. No cut-off for these calls is given here.

Broadly, the IC50 is the midpoint of a concentration-inhibition curve.

Test [1] relates to HepG2. Description: Induction of apoptosis in human HepG2 cells assessed as late apoptotic cells at 4 uM incubated for 24 hrs by annexin V-FITC and PI staining based flow cytometry analysis (reference value: 4.8 %). The test is classed as functional. The method in brief: (§1)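 Cells seeded at 2×10^5 per well and treated 24 h with 1.0, 2.0 or 4.0 µM, or DMSO. Harvested, washed twice in cold PBS, resuspended at 1×10^5 cells/mL in buffer. Stained with Annexin V-FITC plus propidium iodide for 15 min at room temperature in the dark, then analysed by flow cytometry.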
In general terms: In flow cytometry, cells or beads pass a laser one at a time.

Test [2] concerns HepG2. Description: Induction of apoptosis in human HepG2 cells assessed as early apoptotic cells at 4 uM incubated for 24 hrs by annexin V-FITC and PI staining based flow cytometry analysis (reference value: 0.2 %). In kind it is functional. The method in brief:
as §1

Test [3] has as its system RAW264.7. Description: Inhibition of NF-kappaB in mouse RAW264.7 cells assessed as reduction in LPS-induced IkappaBalpha phosphorylation incubated for 1 hr followed by LPS stimulation and measured after 30 mins by Western blot analysis. The settings on record: dose 1-4 µM. In kind it is cell-based. The method in brief: (§2)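 RAW264.7 incubated 1 h with compound (1.0, 2.0, 4.0 µM), then LPS 1.0 µg/mL for 30 min before extraction. Lysates blotted to nitrocellulose and probed overnight at 4 °C for total and phospho forms of p65, IκBα, Akt, ERK1/2, JNK and p38; secondary antibody 2 h at room temperature. ECL detection, normalized to GAPDH, mean ± SD of triplicate tests.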

For test [4], the system named is HepG2. Description: Cytotoxicity against human HepG2 cells assessed as reduction in cell viability incubated for 24 hrs by MTT assay. In kind it is functional, cell-based. The settings on record: HepG2, 24 h. The method in brief:
(§3)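 Cells kept at 37 °C in 5% CO₂. HepG2 grown in DMEM with 10% serum; HHL-5, LO2 and SMMC-7721 in 1640 medium with 10% serum. Seeded, grown 24 h, then exposed 24 h to 10, 5, 2.5, 1.25, 0.625 and 0.3125 µg/mL. MTT (5 mg/mL) added for 4 h at 37 °C; formazan dissolved in DMSO, OD read at 570 nm. IC50 averaged from three replicates.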
(In general: Formazan colour is commonly taken as a measure of viable cells.)

The subject of test [5] is RAW264.7. Description: Inhibition of NF-kappaB in mouse RAW264.7 cells assessed as reduction in LPS-induced p38 phosphorylation at 1 to 4 uM incubated for 1 hr followed by LPS stimulation and measured after 30 mins by Western blot analysis. In kind it is cell-based. The settings on record: dose 1-4 µM. Put shortly:
as §2
(In general: Immunoblotting shows a protein as a band on a membrane.)

Test [6] concerns HepG2. Description: Inhibition of NF-kappaB in human HepG2 cells assessed as reduction in TNFalpha-induced p65 nuclear translocation at 4 uM pretreated with LPS for 15 mins followed by compound addition and measured after 2 hrs by DAPI staining based fluorescence microscopy. The test is classed as cell-based. The note with it: time 135.0 min, in the assay text read “pretreated with TNF-alpha” for “pretreated with LPS”. The method in brief:
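HepG2 exposed to TNF-α (10 ng/mL) for 15 min, then 4.0 µM compound for 2 h. Fixed at room temperature and blocked with 3% BSA. Anti-p65 (1:200) overnight at 4 °C, then secondary (1:200) for 30 min at room temperature. Nuclei stained with DAPI; p65 location imaged on a high-content fluorescence system. Repeated three times.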

Test [7] concerns RAW264.7. Description: Inhibition of NF-kappaB in mouse RAW264.7 cells assessed as reduction in LPS-induced p65 nuclear translocation at 4 uM pretreated with LPS for 15 mins followed by compound addition and measured after 2 hrs by DAPI staining based fluorescence microscopy. The test is classed as cell-based. The settings on record: time 135.0 min. Put shortly: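 RAW264.7 exposed to LPS (1 µg/mL) for 15 min, then 4.0 µM compound for 2 h. Fixed at room temperature and blocked with 3% BSA. Anti-p65 (1:200) overnight at 4 °C, then secondary (1:200) for 30 min at room temperature. Nuclei stained with DAPI for 15 min; imaged on a high-content fluorescence system. Repeated three times.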

For test [8], the system named is HepG2. Description: Inhibition of NF-kappaB in human HepG2 cells assessed as reduction in TNFalpha-induced p65 nuclear translocation at 4 uM pretreated with TNFalpha for 15 mins followed by compound addition and measured after 2 hrs by DAPI staining based fluorescence microscopy. The note with it: time 135.0 min.
For test [9], the system named is RAW264.7. Description: Inhibition of NF-kappaB in mouse RAW264.7 cells assessed as reduction in LPS-induced Akt phosphorylation at 1 to 4 uM incubated for 1 hr followed by LPS stimulation and measured after 30 mins by Western blot analysis. The test is classed as cell-based. The note with it: dose 1-4 µM. Put shortly:
as §2

The test system of test [10] is SMMC-7721. Description: Induction of apoptosis in human SMMC-7721 cells assessed as necrotic cells at 4 uM incubated for 24 hrs by annexin V-FITC and PI staining based flow cytometry analysis (reference value: 1 %). In kind it is functional. The method in brief: as §1
Test [11] deals with SMMC-7721. Description: Cytotoxicity against human SMMC-7721 cells assessed as reduction in cell viability incubated for 24 hrs by MTT assay. In kind it is functional, cell-based. The note with it: SMMC-7721, 24 h. The method in brief:
as §3

In test [12] the test system is HepG2. Description: Induction of apoptosis in human HepG2 cells assessed as viable cells at 1 uM incubated for 24 hrs by annexin V-FITC and PI staining based flow cytometry analysis (reference value: 94.2 %). In kind it is functional. The settings on record: read-out: Activity. Put shortly: as §1

For the compound `Cl.NC1=NC(c2cccc(F)c2)C2=C(N1)/C(=C/c1cccc(F)c1)CN(S(=O)(=O)c1ccc(C(F)(F)F)cc1)C2` (configuration not stated), the figures for the Activity with HepG2 [1], in the test with HepG2 [2] and with SMMC-7721 [10] were 18.5%, 49.8% and 12.9%, respectively. The inhibition entry in the test on RAW264.7 [3] is “Dose-dependent effect”. For the same compound, the figures for the IC50 in the test on HepG2 [4] and with SMMC-7721 [11] were 2100 nM and 2400 nM, respectively. The inhibition result with RAW264.7 [5], in the test with HepG2 [6], in the test with RAW264.7 [7], in the test on HepG2 [8] and in the test with RAW264.7 [9] was “Active” throughout. Besides, in the test on HepG2 [12], the viability at 1 µM came out at 35.3%.
